# Reference: ChEMBL document CHEMBL1629624, “In vitro and in vivo studies to characterize the clearance mechanism and potential cytochrome P450 interactions of anidulafungin” (Antimicrob Agents Chemother, 2009)
# pIC50: −log10 of the molar value. *1 amine or outer side, *2 acyl side, *3 side chain or, on linkers, in order; H or OH if unused. Where a SMILES comes first, the peptide text is derived from it. Bridges are numbered along the chain shown (N, C = ends). [ ]: non-standard residue; d: D form. The star is where a group is joined. pTerphenylCO(4''-OnC5H11) = CCCCCOc1ccc(-c2ccc(-c3ccc(C(=O)*)cc3)cc2)cc1; Orn(4R-OH,5R-OH) = O=C([C@H](C[C@@H](O)[C@@H](O)N[*:3])N[*:1])[*:2]; hTyr(3S-OH,4S-OH) = N[C@H](C(=O)O)[C@H](O)[C@@H](O)c1ccc(O)cc1; Pro(3S-OH,4S-Me) = C[C@H]1CN[C@H](C(=O)O)[C@H]1O; Hyp = O=C(O)[C@@H]1C[C@@H](O)CN1
# Columns and labels:
# Cytochrome P450 2C19 = Cytochrome P450 2C19 (Homo sapiens, UniProt P33261); test: Inhibition of human CYP2C19; type: ADME
# Cytochrome P450 2C19, sequence (P33261 whole entry): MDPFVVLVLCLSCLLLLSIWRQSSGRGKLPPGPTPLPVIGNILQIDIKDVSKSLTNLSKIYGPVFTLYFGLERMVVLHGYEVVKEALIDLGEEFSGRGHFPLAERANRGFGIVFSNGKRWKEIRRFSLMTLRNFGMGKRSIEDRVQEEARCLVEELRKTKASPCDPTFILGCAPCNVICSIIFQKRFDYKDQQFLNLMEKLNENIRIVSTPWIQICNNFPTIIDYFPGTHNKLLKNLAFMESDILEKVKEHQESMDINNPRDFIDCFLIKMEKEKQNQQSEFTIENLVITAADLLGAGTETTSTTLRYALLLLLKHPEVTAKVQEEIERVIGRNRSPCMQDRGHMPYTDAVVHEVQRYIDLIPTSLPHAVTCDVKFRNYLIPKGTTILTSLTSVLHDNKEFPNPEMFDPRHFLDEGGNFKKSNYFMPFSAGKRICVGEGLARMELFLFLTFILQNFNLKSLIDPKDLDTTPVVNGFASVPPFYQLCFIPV
# [1] = Volume of distribution at steady state in human plasma at 100 mg, iv by LC-MS/MS analysis; type: ADME, organism-based; conditions: read-out: Vdss
# How it was run: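 Healthy adult men (n = 9), single i.v. infusion of [14C]drug over 100 min at 1 mg/min. 100 mg was planned; the mean dose actually given was 88.3 mg. Heparinized blood drawn from 0 h through day 10 and at 6–8 weeks. Parent drug in plasma measured by validated LC-MS/MS. Noncompartmental analysis, given as mean (%CV).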
# CYP2C8 = target: T1, CYP2C8 (Homo sapiens, UniProt P10632); test: Inhibition of human CYP2C8 at 17.5 uM in presence of rosiglitazone; type: ADME; conditions: probe rosiglitazone
# T1 sequence (P10632 whole entry): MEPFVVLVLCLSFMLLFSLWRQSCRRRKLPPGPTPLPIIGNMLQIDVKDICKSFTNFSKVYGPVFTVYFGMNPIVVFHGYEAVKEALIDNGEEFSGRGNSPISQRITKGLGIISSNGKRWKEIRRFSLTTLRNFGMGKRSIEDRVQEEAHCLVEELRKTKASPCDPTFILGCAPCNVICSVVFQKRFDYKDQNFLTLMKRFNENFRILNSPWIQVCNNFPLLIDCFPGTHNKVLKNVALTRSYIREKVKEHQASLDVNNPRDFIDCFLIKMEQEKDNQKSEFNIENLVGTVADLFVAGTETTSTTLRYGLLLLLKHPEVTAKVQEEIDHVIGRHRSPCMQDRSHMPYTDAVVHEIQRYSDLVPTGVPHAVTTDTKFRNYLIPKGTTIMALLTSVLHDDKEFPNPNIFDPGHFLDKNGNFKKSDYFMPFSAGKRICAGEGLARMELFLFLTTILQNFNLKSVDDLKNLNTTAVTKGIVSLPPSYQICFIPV
# How it was run: (§1)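 Heterologously expressed human CYP2C8, with rosiglitazone N-desmethylase as the marker reaction. […] Incubations run in duplicate.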
# [2] = Half life in human plasma at 100 mg, iv by LC-MS/MS analysis; type: ADME, organism-based
# How it was run: (§2)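 Nine healthy adult men, single i.v. infusion of [14C]drug over 100 min at 1 mg/min (planned 100 mg; mean delivered 88.3 mg). Heparinized blood taken from predose through day 10 and at follow-up. Parent drug in plasma measured by validated LC-MS/MS. Noncompartmental analysis; values are means (%CV).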
# Plasma = test: Clearance in human plasma at 100 mg, iv by LC-MS/MS analysis; type: ADME, organism-based; conditions: in vivo; how it was run: as §2
# [3] = Cmax in human plasma at 100 mg, iv by LC-MS/MS analysis; type: ADME, organism-based; set-up: dose 100 mg, route intravenous; how it was run: as §2
# Cytochrome P450 2C8 [4] = target: T2, Cytochrome P450 2C8 (Homo sapiens, UniProt P10632); test: Inhibition of human CYP2C8 using rosiglitazone as a substrate; type: ADME; how it was run: as §1
# T2 sequence (P10632 whole entry): T1 sequence (P10632 whole entry)
# [5] = Mean residence time in human plasma at 100 mg, iv by LC-MS/MS analysis; type: ADME, organism-based; how it was run: as §2
# Cytochrome P450 2C8 [6] = target: T2, Cytochrome P450 2C8; test: Inhibition of human CYP2C8 using amodiaquine as a substrate; type: ADME
# How it was run: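 CYP2C8 measured as amodiaquine N-deethylase in pooled human liver microsomes from 53 donors. Incubations run in duplicate. IC50 fitted from the concentration series.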
# Cytochrome P450 2C9 = Cytochrome P450 2C9 (Homo sapiens, UniProt P11712); test: Inhibition of human CYP2C9; type: ADME
# Cytochrome P450 2C9, sequence (P11712 whole entry): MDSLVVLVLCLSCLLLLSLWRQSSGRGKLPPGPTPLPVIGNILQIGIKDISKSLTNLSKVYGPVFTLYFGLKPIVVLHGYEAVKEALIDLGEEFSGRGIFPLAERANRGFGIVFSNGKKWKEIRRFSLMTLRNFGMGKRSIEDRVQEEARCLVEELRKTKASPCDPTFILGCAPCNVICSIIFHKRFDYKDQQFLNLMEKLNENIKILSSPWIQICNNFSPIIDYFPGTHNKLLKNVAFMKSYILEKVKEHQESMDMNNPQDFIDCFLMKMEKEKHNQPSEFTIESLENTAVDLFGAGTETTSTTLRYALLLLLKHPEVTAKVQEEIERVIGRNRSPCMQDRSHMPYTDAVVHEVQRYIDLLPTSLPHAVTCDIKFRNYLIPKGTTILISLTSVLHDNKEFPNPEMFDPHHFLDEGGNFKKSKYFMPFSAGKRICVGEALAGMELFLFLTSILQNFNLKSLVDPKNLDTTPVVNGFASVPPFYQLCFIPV
# Cytochrome P450 3A4 = Cytochrome P450 3A4 (Homo sapiens, UniProt P08684); test: Inhibition of human CYP3A4; type: ADME
# Cytochrome P450 3A4, sequence (P08684 whole entry): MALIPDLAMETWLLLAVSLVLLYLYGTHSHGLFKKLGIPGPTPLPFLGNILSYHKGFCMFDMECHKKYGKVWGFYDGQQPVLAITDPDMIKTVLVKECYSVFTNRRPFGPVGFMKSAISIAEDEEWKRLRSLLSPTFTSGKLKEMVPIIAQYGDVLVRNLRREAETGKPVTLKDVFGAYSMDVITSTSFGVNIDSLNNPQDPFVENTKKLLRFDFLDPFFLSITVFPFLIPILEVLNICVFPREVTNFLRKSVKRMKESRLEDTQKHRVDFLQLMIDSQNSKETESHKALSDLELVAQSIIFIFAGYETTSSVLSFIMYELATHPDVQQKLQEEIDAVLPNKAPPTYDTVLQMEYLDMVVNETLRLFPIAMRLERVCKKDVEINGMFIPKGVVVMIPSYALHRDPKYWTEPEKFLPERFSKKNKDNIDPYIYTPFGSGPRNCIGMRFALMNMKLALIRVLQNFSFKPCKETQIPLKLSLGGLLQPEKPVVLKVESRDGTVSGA
# Cytochrome P450 2D6 = Cytochrome P450 2D6 (Homo sapiens, UniProt P10635); test: Inhibition of human CYP2D6; type: ADME
# Cytochrome P450 2D6, sequence (P10635 whole entry): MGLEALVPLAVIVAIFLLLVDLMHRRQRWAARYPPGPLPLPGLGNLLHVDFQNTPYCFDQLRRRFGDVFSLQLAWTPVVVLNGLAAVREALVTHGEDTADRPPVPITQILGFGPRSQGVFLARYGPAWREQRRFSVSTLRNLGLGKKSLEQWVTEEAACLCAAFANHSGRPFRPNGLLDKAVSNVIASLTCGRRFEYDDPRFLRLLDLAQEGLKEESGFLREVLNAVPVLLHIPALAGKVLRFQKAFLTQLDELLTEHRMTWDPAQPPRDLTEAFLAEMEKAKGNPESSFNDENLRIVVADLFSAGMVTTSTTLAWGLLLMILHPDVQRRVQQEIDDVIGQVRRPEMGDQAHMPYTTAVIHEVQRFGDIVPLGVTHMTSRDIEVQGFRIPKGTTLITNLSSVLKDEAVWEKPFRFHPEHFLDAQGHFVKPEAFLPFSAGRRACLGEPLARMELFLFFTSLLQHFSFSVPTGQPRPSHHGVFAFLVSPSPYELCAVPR
# Cytochrome P450 1A2 = target: T3, Cytochrome P450 1A2 (Homo sapiens, UniProt P05177); test: Inhibition of human CYP1A2; type: ADME
# T3 sequence (P05177 whole entry): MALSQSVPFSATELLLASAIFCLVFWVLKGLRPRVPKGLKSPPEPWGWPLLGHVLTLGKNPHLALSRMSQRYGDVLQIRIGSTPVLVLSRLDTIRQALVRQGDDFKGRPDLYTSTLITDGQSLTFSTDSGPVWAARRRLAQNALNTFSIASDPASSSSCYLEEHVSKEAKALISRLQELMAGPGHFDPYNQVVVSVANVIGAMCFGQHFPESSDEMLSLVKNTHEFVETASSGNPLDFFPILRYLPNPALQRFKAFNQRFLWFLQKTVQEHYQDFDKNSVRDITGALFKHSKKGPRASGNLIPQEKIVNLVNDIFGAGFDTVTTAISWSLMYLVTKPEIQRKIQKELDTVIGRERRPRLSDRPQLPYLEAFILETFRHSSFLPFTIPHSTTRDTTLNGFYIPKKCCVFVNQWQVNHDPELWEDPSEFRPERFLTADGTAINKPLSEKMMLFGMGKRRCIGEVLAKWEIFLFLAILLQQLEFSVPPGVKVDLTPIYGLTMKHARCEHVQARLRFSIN
# [7] = Tmax in human plasma at 100 mg, iv by LC-MS/MS analysis; type: ADME, organism-based; how it was run: as §2
# Cytochrome P450 2B6 = target: T4, Cytochrome P450 2B6 (Homo sapiens, UniProt P20813); test: Inhibition of human CYP2B6; type: ADME
# T4 sequence (P20813 whole entry): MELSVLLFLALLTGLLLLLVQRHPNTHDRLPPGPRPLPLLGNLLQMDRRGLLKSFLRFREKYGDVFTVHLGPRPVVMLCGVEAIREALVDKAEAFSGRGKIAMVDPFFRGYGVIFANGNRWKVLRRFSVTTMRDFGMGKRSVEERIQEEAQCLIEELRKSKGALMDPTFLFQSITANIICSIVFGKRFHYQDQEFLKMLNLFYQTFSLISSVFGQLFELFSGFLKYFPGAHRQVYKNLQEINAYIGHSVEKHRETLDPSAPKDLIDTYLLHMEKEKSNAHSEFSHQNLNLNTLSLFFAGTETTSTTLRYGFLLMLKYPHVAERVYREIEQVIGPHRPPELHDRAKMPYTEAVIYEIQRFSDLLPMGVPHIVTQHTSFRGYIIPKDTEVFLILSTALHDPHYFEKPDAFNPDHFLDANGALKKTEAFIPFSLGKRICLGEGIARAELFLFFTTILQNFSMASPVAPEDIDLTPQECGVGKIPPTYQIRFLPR
# How it was run: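 Pooled liver microsomes from 53 human donors. Marker reactions: bupropion hydroxylase for CYP2B6. Incubations run in duplicate. IC50 taken from four to six concentrations.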
# [8] = Ratio of AUC in blood to plasma for Sprague-Dawley at 5 mg/kg, iv by liquid scintillation counting; type: ADME, organism-based; set-up: dose 5 mg/kg, route intravenous; conditions: rat, in vivo
# How it was run: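 Male Sprague-Dawley rats, single i.v. bolus of [14C]drug. Blood by cardiac puncture from three noncannulated rats killed at each time from 0.25 to 168 h; plasma separated from an aliquot. Radioactivity by liquid scintillation counting. Parameters come from a composite profile of mean values, taking 1 g as equal to 1 ml.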
smiles,measurement,setting,value
"CCCCCOc1ccc(-c2ccc(-c3ccc(C(=O)N[C@H]4C[C@@H](O)[C@@H](O)NC(=O)[C@@H]5[C@@H](O)[C@@H](C)CN5C(=O)[C@H]([C@@H](C)O)NC(=O)[C@H]([C@H](O)[C@@H](O)c5ccc(O)cc5)NC(=O)[C@@H]5C[C@@H](O)CN5C(=O)[C@H]([C@@H](C)O)NC4=O)cc3)cc2)cc1 [ANIDULAFUNGIN] ({pTerphenylCO(4''-OnC5H11)}-[Orn(4R-OH,5R-OH)]T[Hyp][hTyr(3S-OH,4S-OH)]T[Pro(3S-OH,4S-Me)]; lactam 1-C)",pIC50,Cytochrome P450 2C19,< 4.76
same,Vd,[1],32.6 L
same,inhibition at 17.5 µM,CYP2C8,34.3%
same,half-life,[2],27.7 h
same,CL,Plasma,0.913 L/h
same,Cmax,[3],3630 ng/mL
same,pIC50,Cytochrome P450 2C8 [4],< 4.76
same,MRT,[5],35.6 h
same,pIC50,Cytochrome P450 2C8 [6],4.92
same,pIC50,Cytochrome P450 2C9,< 4.76
same,pIC50,Cytochrome P450 3A4,< 4.76
same,pIC50,Cytochrome P450 2D6,< 4.76
same,pIC50,Cytochrome P450 1A2,< 4.76
same,Tmax,[7],1.78 h
same,pIC50,Cytochrome P450 2B6,< 4.76
same,Ratio,[8],1.5
